The results in this text go back to publication PMC11371828 (Nature Communications, 2024).

The chains are these.
B1: MBP-IκBα full length (natural protein, human, UniProt P25963 1-317, looked up)
chain: MFQAAERPQEWAMEGPRDGLKKERLLDDRHDSGLDSMKDEEYEQMVKELQEIRLEPQEVPRGSEPWKQQLTEDGDSFLHLAIIHEEKALTMEVIRQVKGDLAFLNFQNNLQQTPLHLAVITNQPEIAEALLGAGCDPELRDFRGNTPLHLACEQGCLASVGVLTQSCTTPHLHSILKATNYNGHTCLHLASIHGYLGIVELLVSLGADVNAQEPCNGRTALHLAVDLQNPDLVSLLLKCGADVNRVTYQGYSPYQLTWGRPSTRIQQQLGQLTLENLQMLPESEDEESYDTESEFTEFTEDELPYDDCVFGGQRLTL
B2: IkBa C308F (protein, UniProt P25963 1-317, looked up, variant C308F)
NF-kappa-B inhibitor alpha: B1 chain with C308F
B3: MBP-IκBα(73-317) (domain or fragment, human, UniProt P25963 73-317, looked up)
chain: DGDSFLHLAIIHEEKALTMEVIRQVKGDLAFLNFQNNLQQTPLHLAVITNQPEIAEALLGAGCDPELRDFRGNTPLHLACEQGCLASVGVLTQSCTTPHLHSILKATNYNGHTCLHLASIHGYLGIVELLVSLGADVNAQEPCNGRTALHLAVDLQNPDLVSLLLKCGADVNRVTYQGYSPYQLTWGRPSTRIQQQLGQLTLENLQMLPESEDEESYDTESEFTEFTEDELPYDDCVFGGQRLTL
B4: IKKβ(1-669) EE, 6xHis tag removed (enzyme, human, UniProt O14920 1-669, looked up)
chain: MSWSPSLTTQTCGAWEMKERLGTGGFGNVIRWHNQETGEQIAIKQCRQELSPRNRERWCLEIQIMRRLTHPNVVAARDVPEGMQNLAPNDLPLLAMEYCQGGDLRKYLNQFENCCGLREGAILTLLSDIASALRYLHENRIIHRDLKPENIVLQQGEQRLIHKIIDLGYAKELDQGELCTEFVGTLQYLAPELLEQQKYTVTVDYWSFGTLAFECITGFRPFLPNWQPVQWHSKVRQKSEVDIVVSEDLNGTVKFSSSLPYPNNLNSVLAERLEKWLQLMLMWHPRQRGTDPTYGPNGCFKALDDILNLKLVHILNMVTGTIHTYPVTEDESLQSLKARIQQDTGIPEEDQELLQEAGLALIPDKPATQCISDGKLNEGHTLDMDLVFLFDNSKITYETQISPRPQPESVSCILQEPKRNLAFFQLRKVWGQVWHSIQTLKEDCNRLQQGQRAAMMNLLRNNSCLSKMKNSMASMSQQLKAKLDFFKTSIQIDLEKYSEQTEFGITSDKLLLAWREMEQAVELCGRENEVKLLVERMMALQTDIVDLQRSPMGRKQGGTLDDLEEQARELYRRLREKPRDQRTEGDSQEMVRLLLQAIQSFEKKVRVIYTQLSKTVVCKQKALELLPKVEEVVSLMNEDEKTVVRLQEKRQKELWNLLKIACSKVRGPV

In data set [1] the target is T1, IKKα(10-667) EE homodimer (Homo sapiens, UniProt O15111, S176E/S180E).
T1 sequence (O15111 10-667 S176E/S180E): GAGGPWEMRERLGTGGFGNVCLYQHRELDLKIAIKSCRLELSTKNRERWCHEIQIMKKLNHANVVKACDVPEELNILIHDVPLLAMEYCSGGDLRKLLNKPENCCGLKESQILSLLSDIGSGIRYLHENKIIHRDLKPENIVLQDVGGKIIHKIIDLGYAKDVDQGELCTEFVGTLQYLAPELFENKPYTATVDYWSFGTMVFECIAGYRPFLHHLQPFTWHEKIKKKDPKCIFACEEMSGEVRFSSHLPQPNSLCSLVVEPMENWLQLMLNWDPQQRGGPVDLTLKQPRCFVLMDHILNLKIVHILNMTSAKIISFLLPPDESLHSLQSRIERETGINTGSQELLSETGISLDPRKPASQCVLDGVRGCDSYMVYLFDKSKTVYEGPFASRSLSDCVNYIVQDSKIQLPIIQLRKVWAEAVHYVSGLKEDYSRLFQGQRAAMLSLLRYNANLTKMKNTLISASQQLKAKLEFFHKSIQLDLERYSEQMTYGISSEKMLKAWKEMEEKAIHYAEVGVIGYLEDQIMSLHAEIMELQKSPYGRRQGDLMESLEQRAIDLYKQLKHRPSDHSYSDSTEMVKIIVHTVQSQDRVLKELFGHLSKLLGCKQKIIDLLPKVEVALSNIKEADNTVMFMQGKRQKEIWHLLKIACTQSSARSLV
Put plainly: ITC of synthetic YDDΦxΦ peptides with IKKα homodimer. The format is binding. To be noted: for ITC binding to IKKα, in words: 25 °C, titration of the IKKα homodimer with synthetic peptide. In a few lines: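 IKKα(10-667) EE was expressed in Sf21 insect cells and purified by Ni-NTA affinity. It was then dialyzed overnight at 4 °C against ITC buffer (20 mM HEPES pH 8.0, 150 mM NaCl, 1 mM TCEP), which was used for all titrations unless otherwise stated.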

Data set [2] has as its system IKKα/β heterodimer (6xHis-IKKβ(1-669) EE, Strep-IKKα(10-667) EE). Put plainly: MBP-pulldown with purified IKKα/β heterodimer. Format: binding. To be noted: MBP-IκBα pep(s) vs MBP negative control, Coomassie. The method in brief: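 Heterodimer co-expressed in Sf21 insect cells, purified on Strep-Tactin then Ni-NTA, pre-incubated with 1 mM ATP, MgCl2, β-glycerophosphate, NaF and orthovanadate for 1 h on ice, then gel-filtered in Tris pH 8.0 buffer. MBP-fusion baits expressed in E. coli BL21(DE3), captured on amylose resin. Binding in 20 mM Tris pH 8.0, 150 mM NaCl, 2 mM DTT. Bound proteins Coomassie-stained.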

Data set [3] concerns the target B4. Put plainly: ITC.
The target in data set [4] is T2, IKKα(10-667) EE, 6xHis tag removed (UniProt O15111 10-667, S176E | S180E).
T2 sequence (looked up): T1 sequence (O15111 10-667 S176E/S180E)
Description: ITC.

Data set [5] deals with T3, 6xHis-IKKβ(1-669) EE (human, UniProt O14920 1-669, S177E | S181E).
T3 sequence (looked up): B4 chain
Put plainly: pull-down.

Data set [6] concerns MEF cells KO for IκBα, IκBβ, IκBε. Description: In cellulo degradation of retro-transduced IκBα proteins after TNFα. The format is cell-based, mouse. The settings on record: retro-transduced IκBα constructs, TNFα 20 ng/ml, compared with wt IκBα. The method in brief:
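Retroviruses came from Phoenix-eco cells (5 × 10^6) transfected with 6 μg pBABE-IκBα plasmid; empty vector was the control. Medium was changed at 6 h and the virus-containing medium collected at 48 h, filtered, and used to infect the MEFs.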

The target in data set [7] is T3, 6xHis-IKKβ(1-669) EE. Put plainly: pull-down. This is another data set of the same source.
Data set [8] deals with the molecule itself. Description: crystal structure.
In data set [9] the target is T3, 6xHis-IKKβ(1-669) EE. Description: cross-linking.

Changes are numbered by the printed parent chain. Names and notes keep the numbering of the source. “Also recorded” adds a separate entry of the source. Where no end group is shown, it is not given here. MBP = maltose binding protein (fused N-terminally to the peptide)

A word on the Kd: it is the constant that tells how readily two partners part at equilibrium. The molecule “EFTEDELPYDDLVFGGQRLTL-NH2 [IκBα pep C308L]” came in with a dissociation constant (Kd) in data set [1] of 0.42 µM. In other words, the sub-micromolar range.
As for EFTEDELPpYDDLVFGGQRLTL [pY-IκBα pep], the “ITC binding to IKKα, in words” value in data set [1] was “too weak to allow for accurate thermodynamic analysis; also recorded: absence of interaction”.
Consider “IκBα pep(s): 17 amino acid peptide, residues 301-317 of IκBα, fused to MBP ({MBP}-DELPYDDCVFGGQRLTL)”, for which, in data set [2], the “binding of the IKKα/β heterodimer in MBP-pulldown, in words” value is “specifically binds”.
On to LSSANSLYDDIECFLMELEQPA [IRF7 pep], for which, in data set [1], the “ITC binding to IKKα, in words” value is given as “too weak to allow for accurate thermodynamic analysis; also recorded: binds with weak affinity to IKKα”.
In general, stoichiometry N refers to a count of units in the complex or per binding partner. Take EFTEDELPYDDCVFGGQRLTL [IκBα pep (synthetic, residues 297-317 of IκBα)]: in [3], the Kd is 40 µM, the dH was -16.3 kcal/mol and the “stoichiometry N” value was determined as 0.63. Also, in data set [4], the Kd worked out at 7.7 µM, the dH is -14.2 kcal/mol and the “stoichiometry N” value was 0.63.
Regarding EFTEDELPYDDLVFGGQRLTL-NH2 [C308L IκBα pep (synthetic)], in data set [3], the equilibrium dissociation constant (Kd) worked out at 2.4 µM, the dH is -11.5 kcal/mol and the “stoichiometry N” value amounted to 0.66.
Take B1: in data set [5], the binding result is “binds”.
As for B2, in [6], the “IκBα degradation after TNFα stimulation, in words” value is on record as “slightly faster compared to that of the wt IκBα protein”.
As to DELPYDDFVFGGQRLTL (peptide, UniProt P25963 301-317, looked up) [MBP-IκBα pep(s) C308F], the binding result in [7] is listed as “binds”.
As for DELPYDDLVFGGQRLTL (peptide, UniProt P25963 301-317, looked up) [MBP-IκBα pep(s) C308L], the binding result in [7] is recorded as “binds”.
With B3, the binding result in data set [7] is recorded as “binds”.
Turning to B4, the binding result in [8] is recorded as “binds”.
GLDGIIEYDDFKLNSSIVEPKE [p100 pep (synthetic, residues 8-29 of p100)]: in [4], the Kd was ~12 µM, the dH was ~-13.4 kcal/mol and the “stoichiometry N” value stood at 0.6.
In the case of EFTEDELPYDDLVFGGQKLTL-NH2 [C308L/R314K IκBα pep (synthetic)], the binding result in data set [9] is listed as “binds”.
